In ChEMBL document CHEMBL1125928, “Isoprenyl phosphinylformates: new inhibitors of squalene synthetase” (J Med Chem, 1991):
Each block holds one molecule with its values, some of them ahead of it.

Legend:
[1] = species: Rattus norvegicus; test: Compound was tested for the inhibition of cholesterol biosynthesis from [14C]- acetate in freshly isolated rat hepatocytes; type: functional; conditions: Hepatocyte, read-out: I50
[2] = target: T1, Squalene synthase (Rattus norvegicus, UniProt Q02769); test: Inhibitory activity against liver microsomal Squalene synthase; conditions: read-out: I50
T1 sequence (Q02769 whole entry): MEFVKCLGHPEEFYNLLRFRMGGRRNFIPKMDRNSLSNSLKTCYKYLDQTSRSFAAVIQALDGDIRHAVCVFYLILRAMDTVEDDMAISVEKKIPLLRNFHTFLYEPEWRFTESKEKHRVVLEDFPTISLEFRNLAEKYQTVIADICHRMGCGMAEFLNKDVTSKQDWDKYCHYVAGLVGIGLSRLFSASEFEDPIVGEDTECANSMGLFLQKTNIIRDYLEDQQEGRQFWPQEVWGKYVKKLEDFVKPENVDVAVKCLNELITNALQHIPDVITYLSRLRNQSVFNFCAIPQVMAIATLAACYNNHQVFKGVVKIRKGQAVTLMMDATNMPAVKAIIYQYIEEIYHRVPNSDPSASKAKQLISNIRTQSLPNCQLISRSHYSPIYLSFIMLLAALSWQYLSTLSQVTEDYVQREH

[3] = species: Rattus norvegicus; test: Compound was tested for the inhibition of cholesterol biosynthesis from [14C]- acetate in freshly isolated rat hepatocytes; inactive at 200 uM; type: functional; conditions: hepatocyte
[4] = target: T1, Squalene synthase; test: Inhibitory activity against microsomal squalene synthase
[5] = species: Homo sapiens; test: Compound was tested for the inhibition of cholesterol biosynthesis from [14C]- acetate in freshly isolated from human skin fibroblasts; inactive at 100 uM; type: functional, organism-based
[6] = species: Homo sapiens; test: Compound was tested for the inhibition of cholesterol biosynthesis from [14C]- acetate in freshly isolated from human skin fibroblasts; inactive at 300 uM; type: functional, organism-based
[7] = species: Homo sapiens; test: Compound was tested for the inhibition of cholesterol biosynthesis from [14C]- acetate in freshly isolated from human skin fibroblasts; inactive at 15 uM; type: functional, organism-based
[8] = species: Homo sapiens; test: Compound was tested for the inhibition of cholesterol biosynthesis from [14C]- acetate in freshly isolated from human skin fibroblasts; type: functional, organism-based; conditions: read-out: I50
[9] = species: Homo sapiens; test: Compound was tested for the inhibition of cholesterol biosynthesis from [14C]- acetate in freshly isolated from human skin fibroblasts; inactive at 30 uM; type: functional
[10] = compound: CC(C)=CCC/C(C)=C/CC/C(C)=C/COP(=O)(O)OP(=O)(O)O; test: Competitive inhibitory activity against microsomal Squalene synthase
Outline: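 Rat microsomal enzyme; inhibitor at 0, 2.5, 10 and 30 μM against FPP varied from 5 to 50 μM, with NADPH held saturating at 0.9 mM. Inhibition type and Ki were taken from double-reciprocal (Lineweaver-Burk) plots of the kinetic data.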

Molecule: CC(C)=CCC/C(C)=C/CC/C(C)=C/COP(=O)(O)CC(=O)O
IC50 [1]: 273 µM
IC50 [2]: 86 µM

Molecule: CC(C)=CCC/C(C)=C/CC/C(C)=C/CCP(=O)(O)CP(=O)(O)O
I50 [3]: Inactive
Ki [4]: 10 µM
I50 [5]: Inactive

Molecule: CC(C)=CCC/C(C)=C/CC/C(C)=C/CCCOP(=O)(O)C(=O)O
IC50 [2]: 41.6 µM

Molecule: CC(C)=CCC/C(C)=C/CC/C(C)=C/CCC[PH](=O)O
IC50 [2]: 197 µM

Molecule: CCOC(=O)P(=O)(O)OCC/C=C(\C)CC/C=C(\C)CCC=C(C)C
IC50 [8]: 12 µM
IC50 [1]: 9 µM
IC50 [2]: 106 µM

Molecule: CCOC(=O)P(=O)(O)CCC/C=C(\C)CC/C=C(\C)CCC=C(C)C
IC50 [8]: 2.2 µM
IC50 [1]: 24 µM
IC50 [2]: 112 µM

Molecule: CC(C)=CCC/C(C)=C/CC/C(C)=C/CCP(=O)([O-])CC(=O)[O-].[K+].[K+]
I50 [5]: Inactive
IC50 [1]: 71 µM

B1: Squalene synthase (Rattus norvegicus), Q02769 (protein)
chain: T1 sequence (Q02769 whole entry)
Km [10]: 12.7 µM

More lines, main results first:

IC50 [2]: 31.8 µM
Molecule: CC(C)=CCC/C(C)=C/CC/C(C)=C/CCCP(=O)([O-])C(=O)[O-].[Na+].[Na+]
IC50 [1]: 30 µM
I50 [6]: Inactive

IC50 [2]: 8.7 µM
Molecule: CC(C)=CCC/C(C)=C/CC/C(C)=C/CCOP(=O)([O-])C(=O)[O-].[Na+].[Na+]
I50 [7]: Inactive
IC50 [1]: 6 µM

IC50 [2]: 100 µM
Molecule: CC(C)=CCC/C(C)=C/CC/C(C)=C/CCP(=O)([O-])C(=O)[O-].[Na+].[Na+]
I50 [9]: Inactive
IC50 [1]: 5.7 µM
